FN deposition inh – fibronectin deposition inhibition; AH1F fibroblasts, Alexa488-fibronectin deposition fluorescence, overnight; inhibition, % at 12.6 µM; 350,000 compounds, 0.086% hits;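 active = mean inhibition across replicates of 30% or more, regardless of how many single replicates reach that level; inconclusive = mean under 30% yet at least half of replicates reach 30%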
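Schedule: 1 h cell adhesion before compound, then overnight fibronectin incubation; test system: AH1F fibroblast monolayer depositing Alexa488-labelled fibronectin into matrix; quantity: 10000 AH1F cells per well; probe or stimulus: fluorescent fibronectin at 24 nM final; signal: fluorescence, ex 485 nm, em 525 nm; evaluation: percent inhibition as loss of matrix-bound fibronectin fluorescence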
ARNT-TACC3 inh – disrupts binding between human ARNT and TACC3. inhibition, % at 9.99 µM. 390,000 compounds, 0.66% hits. AlphaScreen His-ARNT PAS-B/GST-TACC3 binding, luminescence; TACC3 fragment carries E629A point mutation;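 active = mean inhibition of replicates at least 50% and at least half of replicates each reaching 50%; inconclusive = half or more replicates reach 50% but mean below 50%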
XiGFP reactiv – reactivates the inactive X chromosome in mouse fibroblasts; XiGFP mouse fibroblasts, % GFP-positive cells imaging, 3 d; cells co-treated with 5-aza-dC sensitizer; scaled so ellipticine positive control = 100%; 360,000 compounds, 0.055% hits; activation, % at 7.58 µM;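 active = mean normalized replicate activation at least 10% and every replicate at or above 10%; inconclusive = only one of the two criteria met; inactive = mean below 10% and not all replicates reach 10%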
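System: 68-5-11 XiGFP fibroblast line | Buffer or medium: DMEM containing 5-aza-dC | Compound: Single point | Times: Compounds 3 days, fix/stain 15 min at room temperature | Benchmarks: Positive control ellipticine, 6 µM final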
DENV2 CPE rescue – protects cells from dengue virus 2 cytopathic effect; DENV2-infected cells, cytopathic effect rescue, plate reader; CPE inhibition, % at 9.99 µM; 350,000 compounds, 1.7% hits; AID 651640; in the data active = CPE inhibition above about 20%, passing the limit was not always enough; inconclusive = no clear call, values can overlap the other calls; tested in BHK-21 cells
SIRT5 inh – inhibitors of human sirtuin-5 desuccinylase | Q9NXA8 | Purified SirT5, succinyl-peptide AMC, trypsin-coupled fluorescence | inhibition, % at 15 µM | 330,000 compounds, 1.1% hits; in the data active = inhibition above about 15%; inconclusive = no clear call, values can overlap the other calls
Target sequence (Q9NXA8 whole entry, looked up): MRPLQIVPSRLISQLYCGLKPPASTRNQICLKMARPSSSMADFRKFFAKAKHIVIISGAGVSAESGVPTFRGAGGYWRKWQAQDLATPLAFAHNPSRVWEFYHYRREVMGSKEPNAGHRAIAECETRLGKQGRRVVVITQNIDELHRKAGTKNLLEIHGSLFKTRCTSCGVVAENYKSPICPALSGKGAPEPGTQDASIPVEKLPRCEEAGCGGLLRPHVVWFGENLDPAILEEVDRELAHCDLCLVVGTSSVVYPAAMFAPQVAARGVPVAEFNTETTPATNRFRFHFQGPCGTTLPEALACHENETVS
FGF22 binding – FGF22 (human) thermal shift binding | 340,000 compounds, 1.5% hits | activity (Tm shift, normalised), % at 9.99 µM | Q9HCT0 | AID 651658 | recombinant FGF22 thermal shift, SYPRO orange fluorescence; percent of sucrose octasulfate shift, DMSO zero;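 active = mean Tm shift, scaled 0 neutral to 100 positive control, at about 1.3% or above, every replicate too, limit read from the data; inconclusive = no clear call, values can overlap the other calls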
Target sequence (Q9HCT0 whole entry, looked up): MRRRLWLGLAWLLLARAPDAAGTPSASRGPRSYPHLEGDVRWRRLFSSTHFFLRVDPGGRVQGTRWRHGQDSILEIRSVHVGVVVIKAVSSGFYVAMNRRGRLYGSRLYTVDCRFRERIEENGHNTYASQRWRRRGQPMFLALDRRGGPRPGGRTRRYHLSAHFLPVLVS
Hits are given with their value; – = inactive; ? = inconclusive; · = no result given; + = active, no number. In the library only some 3.8% were active in any assay of this set; here they are far more common.

SMILES | FN deposition inh | ARNT-TACC3 inh | XiGFP reactiv | DENV2 CPE rescue | SIRT5 inh | FGF22 binding
O=S(=O)(c1ccc2nnn(O)c2c1)N1CCOCC1 | – | – | – | – | – | –
Cc1cccc(NC(=S)NC(=O)/C=C/c2ccco2)c1 | – | · | – | – | – | 1.4
CC(=O)Nc1ccc(C=NNc2ccc([N+](=O)[O-])cc2S(=O)(=O)Nc2ccccc2C(=O)O)cc1 | – | – | – | – | 26 | –
CCc1ccc(NC(=O)CSc2nnc(-c3ccco3)o2)cc1 | 31 | – | – | – | – | –
C[C@H](CO)N1C[C@H](C)[C@H](CN(C)C(=O)Nc2ccc(F)cc2)OCCCC[C@H](C)Oc2ccc(NC(=O)c3ccccc3)cc2C1=O | · | – | – | 83.8 | – | –
N#C[C@@H]1[C@H](c2ccccc2C2=CCCC2)[C@H](CO)N1C(=O)C1CCC1 | – | · | – | – | – | –
CCOC(=O)C1CCN(C(=O)C2CC(=O)N(c3ccc4c(c3)OCCO4)C2)CC1 (stereo not given) | – | – | – | 61.5 | – | –
Cc1noc(C)c1S(=O)(=O)Nc1ccc2c(c1)C(=O)N([C@H](C)CO)C[C@@H](C)[C@@H](CN(C)S(=O)(=O)c1ccc(Cl)cc1)OCCCC[C@H](C)O2 | – | – | – | – | – | –
COc1ccc(S(=O)(=O)Nc2ccc3c(c2)C(=O)N([C@H](C)CO)C[C@H](C)[C@@H](CN(C)S(=O)(=O)c2ccc(Cl)cc2)OCCCC[C@H](C)O3)cc1 | – | – | – | – | – | –
C/C=C/c1ccc([C@H]2[C@@H](CO)N3CCCCN(C(=O)Nc4cc(F)ccc4F)C[C@H]23)cc1 | · | – | – | – | – | –
CO[C@@H]1CN(C)C(=O)c2ccc(NC(=O)c3nc4ccccc4s3)cc2OC[C@H](C)NC[C@@H]1C | – | – | – | – | – | –
CC(C)(C)N1CC(C(=O)Nc2ccc(C(N)=O)cc2)CC1=O (stereo not given) | – | · | – | – | · | 44
CO[C@H]1CN(C)C(=O)c2cc(NS(=O)(=O)c3ccc(-c4ccccc4)cc3)ccc2OC[C@H](C)NC[C@@H]1C | – | – | – | 23.1 | – | –
C[C@@H]1CN([C@H](C)CO)C(=O)c2cccc(NC(=O)Nc3ccc(F)cc3)c2O[C@H]1CN(C)C(=O)Nc1ccc2c(c1)OCO2 | – | – | – | – | – | –
CC(C)(C)c1ccc(Nc2n[nH]c3ccccc23)cc1 | – | · | – | 66 | – | –
CO[C@@H]1CN(C)C(=O)c2ccc(NC(=O)CC(F)(F)F)cc2OC[C@H](C)N(C(=O)C2CCOCC2)C[C@H]1C | · | · | · | – | – | –
CCOC(=O)C1=C(N)OC2=C(C(=O)CC(C)(C)C2)C1c1ccc(C)s1 (stereo not given) | – | – | – | – | – | 43.7
CC(=O)c1cccc(NC(=O)CN(C)S(=O)(=O)c2ccccc2)c1 | – | – | – | – | – | 43
O=C(NCCCN1CCCC1=O)C1CCC(CNS(=O)(=O)c2ccc(Cl)cc2)CC1 (stereo not given) | – | – | – | – | – | –
COc1cccc(CNC(=O)C[C@H]2C=C[C@H](NC(=O)C3CCOCC3)[C@@H](CO)O2)c1 | – | – | – | 21 | – | –
CC(=O)N1CN(CCCn2ccnc2)Cc2c1sc1c2CCCC1 | · | – | · | · | · | ·
C[C@H](CO)N1C[C@H](C)[C@H](CN(C)C(=O)Nc2ccc(C(F)(F)F)cc2)OCCCC[C@H](C)Oc2ccc(NC(=O)Nc3ccc(C(F)(F)F)cc3)cc2C1=O | – | – | – | – | · | –
O=C(O)CSc1ncccc1C(=O)O | – | – | – | 45.6 | – | –
C[C@H]1CCCCO[C@H](CN(C)C(=O)Nc2ccccc2)[C@@H](C)CN([C@@H](C)CO)C(=O)c2cc(NS(=O)(=O)c3cn(C)cn3)ccc2O1 | – | – | – | – | – | –
CC(C)NC(=O)Nc1ccc2c(c1)C(=O)N([C@@H](C)CO)C[C@@H](C)[C@@H](CN(C)S(=O)(=O)c1ccccc1)O2 | – | – | – | – | – | –
SMILES | FN deposition inh | ARNT-TACC3 inh | XiGFP reactiv | DENV2 CPE rescue | SIRT5 inh | FGF22 binding
C/C(=N\NC(=O)C1COc2ccccc2O1)c1cc2ccccc2o1 (stereo not given) | – | · | – | – | – | 44
C[C@H]1CN([C@@H](C)CO)C(=O)c2cccc(NS(=O)(=O)c3ccccc3)c2O[C@@H]1CN(C)Cc1ccc(Cl)c(Cl)c1 | · | – | – | 85.4 | – | –
C[C@H]1CCCCO[C@H](CN(C)C(=O)Nc2cccc3ccccc23)[C@@H](C)CN([C@@H](C)CO)C(=O)c2cc(NC(=O)Nc3ccc(C(F)(F)F)cc3)ccc2O1 | · | – | – | – | – | –
CC(C)CCNC(=O)c1cccc(Cl)c1 | – | · | · | · | · | ·
O=C(NCC(c1ccco1)N1CCN(c2ccccc2F)CC1)C1CCCCC1 (stereo not given) | – | – | – | – | 19.6 | –
CC(C)C[C@@H]1NC(=O)[C@H]2C[C@@H](C(=O)NCCCCCN)[C@@H](c3cccc(OCCO)c3)N2C1=O | · | · | · | 32 | – | –
COC(=O)C1=C(C)Nc2c(c(=O)n(C)c(=O)n2C)C1c1cccs1 (stereo not given) | · | – | · | · | · | ·
CC(C)NC(=O)Nc1ccc2c(c1)CC(=O)N([C@H](C)CO)C[C@H](C)[C@@H](CN(C)S(=O)(=O)c1ccccc1)O2 | · | – | – | – | – | ·
Cc1c(C(=O)Nc2ccccc2F)sc2ncn(CC(=O)N3CCOCC3)c(=O)c12 | – | – | – | 52.1 | – | –
C[C@@H]1CN([C@@H](C)CO)C(=O)Cc2cc(NC(=O)Nc3cccc4ccccc34)ccc2O[C@@H]1CN(C)Cc1ccc(C(=O)O)cc1 | – | + | – | 48.9 | – | –
C[C@@H]1CCCCO[C@@H](CN(C)C(=O)Nc2ccc(C(F)(F)F)cc2)[C@H](C)CN([C@H](C)CO)C(=O)c2cc(NS(=O)(=O)c3ccccc3)ccc2O1 | – | – | – | 38 | – | –
C[C@@H]1CN([C@@H](C)CO)C(=O)c2cccc(NS(=O)(=O)c3ccccc3)c2O[C@H]1CN(C)Cc1ccc(-c2ccccc2)cc1 | · | – | – | – | – | –
C[C@H]1CN([C@@H](C)CO)C(=O)c2cccc(NS(=O)(=O)c3ccccc3)c2O[C@H]1CN(C)Cc1ccc(C(F)(F)F)cc1 | · | – | – | 78.0 | – | –
O=C(NC1CCCCC1)C1c2ccccc2OCC(=O)N1Cc1ccco1 (stereo not given) | – | · | – | – | 16 | –
COc1ccc2c3c([nH]c2c1)[C@H](CO)N(C(=O)c1ccc(F)cc1)CC31CCN(C(=O)Nc2cccc(F)c2)CC1 | · | · | – | – | – | –
COc1ccc(S(=O)(=O)N[C@@H]2CC[C@H](CCn3cc(-c4ccccc4F)nn3)O[C@H]2CO)cc1 | – | – | – | – | – | –

Compound activity from PubChem BioAssay.
